Data taken from ChEMBL document CHEMBL4312019, “Design, synthesis, and evaluation of compounds capable of reducing Pseudomonas aeruginosa virulence” (Eur J Med Chem, 2020).
Active and inactive are the calls of the source. The rule behind the calls is not given here.

Columns and labels:
Pseudomonas aeruginosa [1] = test: Inhibition of biofilm formation in Pseudomonas aeruginosa PAO1 at 10 uM incubated for 10 hrs by crystal violet staining based microtiter plate method relative to control; format: functional; settings: PAO1, 10 h
How it was run: (§1)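 PAO1 or PA14 grown at 37 °C with 10 µM compound or vehicle. Expressed as percent biofilm biomass versus vehicle-treated control; mean ± SEM.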

Pseudomonas aeruginosa [2] = test: Inhibition of biofilm formation in Pseudomonas aeruginosa PA14 at 10 uM incubated for 10 hrs by crystal violet staining based microtiter plate method relative to control; format: functional; settings: PA14, 10 h; how it was run: as §1
[3] = Inhibition of quorum sensing system in Pseudomonas aeruginosa assessed as reduction of rhamnolipids level at 10 uM measured after 24 hrs by methylene-blue based assay relative to control
How it was run: (§2)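 P. aeruginosa grown 24 h with or without 10 µM compound. Rhamnolipids quantified by methylene-blue assay against a six-point standard curve of commercial rhamnolipids.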

[4] = target: Voltage-gated inwardly rectifying potassium channel KCNH2 (Homo sapiens, UniProt Q12809); test: Inhibition of human ERG
Chain of Voltage-gated inwardly rectifying potassium channel KCNH2 (Q12809 whole entry): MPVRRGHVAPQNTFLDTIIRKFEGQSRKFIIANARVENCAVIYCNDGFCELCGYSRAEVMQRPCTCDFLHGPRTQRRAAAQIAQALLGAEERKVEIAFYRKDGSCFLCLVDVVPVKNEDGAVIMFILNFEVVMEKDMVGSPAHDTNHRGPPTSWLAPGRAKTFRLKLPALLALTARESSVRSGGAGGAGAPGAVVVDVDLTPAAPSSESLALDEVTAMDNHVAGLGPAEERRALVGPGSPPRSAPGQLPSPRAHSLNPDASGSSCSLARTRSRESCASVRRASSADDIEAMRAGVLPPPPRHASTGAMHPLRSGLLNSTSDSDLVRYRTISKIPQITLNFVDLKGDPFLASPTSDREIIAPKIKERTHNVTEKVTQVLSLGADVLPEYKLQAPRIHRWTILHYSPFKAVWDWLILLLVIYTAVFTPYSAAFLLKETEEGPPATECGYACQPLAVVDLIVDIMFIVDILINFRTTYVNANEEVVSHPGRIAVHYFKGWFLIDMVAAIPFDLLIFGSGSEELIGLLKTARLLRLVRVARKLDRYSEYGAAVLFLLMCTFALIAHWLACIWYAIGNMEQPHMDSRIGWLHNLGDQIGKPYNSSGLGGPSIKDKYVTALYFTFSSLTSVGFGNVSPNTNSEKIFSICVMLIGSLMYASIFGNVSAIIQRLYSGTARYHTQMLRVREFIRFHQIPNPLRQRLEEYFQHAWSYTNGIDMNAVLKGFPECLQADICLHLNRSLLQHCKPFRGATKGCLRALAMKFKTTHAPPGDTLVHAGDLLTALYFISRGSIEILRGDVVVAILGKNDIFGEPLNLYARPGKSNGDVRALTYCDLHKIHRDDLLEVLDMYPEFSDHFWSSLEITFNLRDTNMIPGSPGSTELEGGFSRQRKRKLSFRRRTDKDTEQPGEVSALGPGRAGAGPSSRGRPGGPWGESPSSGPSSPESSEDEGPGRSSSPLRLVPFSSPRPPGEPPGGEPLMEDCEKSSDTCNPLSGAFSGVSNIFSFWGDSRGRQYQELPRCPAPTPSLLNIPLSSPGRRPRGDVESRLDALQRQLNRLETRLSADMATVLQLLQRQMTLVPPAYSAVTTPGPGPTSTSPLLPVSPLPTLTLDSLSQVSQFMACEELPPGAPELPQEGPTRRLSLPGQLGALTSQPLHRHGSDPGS

[5] = target: T1, Transcriptional regulator MvfR (Pseudomonas aeruginosa PA14) (UniProt A0A072ZLE6); test: Inhibition of Pseudomonas aeruginosa PAO1 PqsR assessed as increase in pyocyanin production level at 10 uM measured after 10 mins by spectrometry based analysis relative to control
T1 sequence (whole entry): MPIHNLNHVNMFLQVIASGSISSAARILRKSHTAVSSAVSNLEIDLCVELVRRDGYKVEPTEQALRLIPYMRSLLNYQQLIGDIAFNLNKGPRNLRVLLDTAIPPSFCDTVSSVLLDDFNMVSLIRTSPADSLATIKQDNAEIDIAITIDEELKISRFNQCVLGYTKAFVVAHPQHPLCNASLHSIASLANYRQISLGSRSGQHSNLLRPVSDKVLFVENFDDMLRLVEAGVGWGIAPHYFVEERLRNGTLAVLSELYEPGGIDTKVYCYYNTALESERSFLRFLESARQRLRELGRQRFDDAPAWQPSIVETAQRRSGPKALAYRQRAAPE
How it was run: (§3)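 PAO1 cultured with or without 10 µM compound. Pyocyanin quantified by a spectrometry-based method and expressed as percent of vehicle-treated control. Mean ± SEM of at least 32 replicates.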

Pseudomonas aeruginosa [6] = test: Inhibition of pyoverdin production in Pseudomonas aeruginosa at 10 uM relative to control; format: functional
Pseudomonas aeruginosa [7] = test: Inhibition of biofilm formation in Pseudomonas aeruginosa PAO1 at 10 uM incubated for 10 hrs by crystal violet staining based microtiter plate method; format: functional, organism-based; how it was run: as §1
Pseudomonas aeruginosa [8] = test: Inhibition of biofilm formation in Pseudomonas aeruginosa PA14 at 10 uM incubated for 10 hrs by crystal violet staining based microtiter plate method; format: functional, organism-based; how it was run: as §1
[9] = target: T1, Transcriptional regulator MvfR (Pseudomonas aeruginosa PA14); test: Inhibition of Pseudomonas aeruginosa PAO1 PqsR assessed as reduction in pyocyanin production level at 10 uM measured after 10 mins by spectrometry based analysis; how it was run: as §3
[10] = target: Transcriptional activator protein LasR (Pseudomonas aeruginosa (strain ATCC 15692 / PAO1 / 1C / PRS 101 / LMG12228)) (UniProt P25084); test: Inhibition of Pseudomonas aeruginosa PAO1 LasR transfected with lasB-GFP at 10 uM measured after 12 hrs by fluorescence based microtiter plate reader method
Chain of Transcriptional activator protein LasR (Pseudomonas aeruginosa (strain ATCC 15692 / PAO1 / 1C / PRS 101 / LMG12228)) (P25084 whole entry): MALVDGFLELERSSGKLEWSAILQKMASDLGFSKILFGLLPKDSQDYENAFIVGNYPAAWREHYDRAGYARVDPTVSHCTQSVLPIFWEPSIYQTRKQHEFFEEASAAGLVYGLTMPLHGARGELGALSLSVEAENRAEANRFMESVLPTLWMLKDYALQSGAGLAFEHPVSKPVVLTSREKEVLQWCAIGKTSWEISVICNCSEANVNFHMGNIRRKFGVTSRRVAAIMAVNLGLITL
How it was run: (§4)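 GFP reporter strains (PqsR: PA14 pAW1::GFP; LasR: PAO1 lasB::GFP) grown 12 h in LB broth with 5% BSA, with or without 10 µM compound.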

[11] = target: T1, Transcriptional regulator MvfR (Pseudomonas aeruginosa PA14); test: Inhibition of Pseudomonas aeruginosa PA14 PqsR transfected with pAW1-GFP at 10 uM measured after 12 hrs by fluorescence based microtiter plate reader method; how it was run: as §4
[12] = Inhibition of quorum sensing system in Pseudomonas aeruginosa assessed as reduction of rhamnolipids level at 10 uM measured after 24 hrs by methylene-blue based assay; how it was run: as §2
Pseudomonas aeruginosa [13] = test: Inhibition of pyocyanin production in Pseudomonas aeruginosa at 1 uM relative to control; format: functional
Pseudomonas aeruginosa [14] = test: Inhibition of pyocyanin production in Pseudomonas aeruginosa at 100 uM relative to control; format: functional
[15] = target: T1, Transcriptional regulator MvfR (Pseudomonas aeruginosa PA14); test: Inhibition of Pseudomonas aeruginosa PqsR at 5 uM relative to control
Pseudomonas aeruginosa [16] = test: Inhibition of pyocyanin production in Pseudomonas aeruginosa at 50 uM relative to control; format: functional
Pseudomonas aeruginosa [17] = test: Inhibition of biofilm formation in Pseudomonas aeruginosa at 50 uM relative to control; format: functional

O=C(CCCC(=O)c1cccc([N+](=O)[O-])c1)NC1CCCC1 gave an inhibition at 10 µM (Pseudomonas aeruginosa [1]) of 40 to 60%, an inhibition at 10 µM (Pseudomonas aeruginosa [2]) of 40 to 60% and an inhibition [3] of 30 to 50%. The IC50 [4] was 20.4 µM.

O=C(CCNC(=O)c1cccc([N+](=O)[O-])c1)NC1CCOC1=O (stereo not drawn) showed an inhibition at 10 µM (Pseudomonas aeruginosa [1]) of 40 to 60%, an inhibition at 10 µM (Pseudomonas aeruginosa [2]) of 40 to 60% and an inhibition [3] of 30 to 50%. The IC50 [4] was 904 µM.

O=C(CCCS(=O)(=O)c1ccccc1)Nc1cc[nH]c(=O)n1 showed an inhibition at 10 µM (Pseudomonas aeruginosa [1]) of 40 to 60%, an inhibition at 10 µM (Pseudomonas aeruginosa [2]) of 40 to 60% and an inhibition [5] of 20 to 90%. It also gave an IC50 [4] of 67.8 µM.

With O=C1C=C(Br)/C(=C/Br)O1 the inhibition at 10 µM (Pseudomonas aeruginosa [6]) was > 90%.

With CCCCOc1cc(Cl)c(/N=N/c2c(O)ccc3ccccc23)c(OCCCC)c1 the inhibition (Pseudomonas aeruginosa [7]) was “inactive”, the inhibition (Pseudomonas aeruginosa [8]) was “inactive” and the inhibition [9] was “inactive”. For the same compound, the IC50 [4] was 0.4 µM.

Compound O=C(CCCS(=O)(=O)c1ccccc1)Nc1nc(=O)[nH]cc1F has an inhibition at 10 µM (Pseudomonas aeruginosa [1]) of 40 to 60%, an inhibition at 10 µM (Pseudomonas aeruginosa [2]) of 40 to 60% and an inhibition [5] of 20 to 90%. The inhibition [10] was “inactive”, the inhibition [11] was “inactive” and the IC50 [4] was 40.5 µM.

With Cc1ccc(NC(=O)c2ccc3c(c2)CC(c2ccc(Cl)cc2)OC3=O)cc1C (stereo not drawn) the inhibition at 10 µM (Pseudomonas aeruginosa [1]) was 40 to 60%, the inhibition at 10 µM (Pseudomonas aeruginosa [2]) was 40 to 60% and the IC50 [4] was 6.77 µM.

O=C(c1cn(CCCNCc2ccc(Oc3ccc(Cl)cc3)cc2)nn1)N1CCOCC1 showed an inhibition at 10 µM (Pseudomonas aeruginosa [1]) of 40 to 60%, an inhibition at 10 µM (Pseudomonas aeruginosa [2]) of 40 to 60% and an IC50 [4] of 0.678 µM. For the same compound, the inhibition [12] was “inactive”.

O=C(CCCS(=O)(=O)c1ccccc1)NC1CCOC1=O (stereo not drawn) gave an inhibition at 10 µM (Pseudomonas aeruginosa [1]) of 40 to 60%, an inhibition at 10 µM (Pseudomonas aeruginosa [2]) of 40 to 60% and an inhibition [3] of 30 to 50%. It also gave an IC50 [4] of 109 µM.

In the case of CCCCOc1ccc(Cl)c(OCCCC)c1/N=N/c1c(O)ccc2ccccc12, the inhibition (Pseudomonas aeruginosa [7]) is reported as “inactive”, the inhibition (Pseudomonas aeruginosa [8]) is reported as “inactive” and the inhibition [9] is reported as “inactive”. For the same compound, the IC50 [4] was 0.38 µM.

For O=C(CSc1nc2cc([N+](=O)[O-])ccc2[nH]1)Nc1ccc(Oc2ccccc2)cc1, the IC50 [4] was 8.24 µM and the inhibition at 1 µM (Pseudomonas aeruginosa [13]) was 95%.

CCCCCCCCCNC(=O)CC(=O)c1ccccc1 gave an inhibition at 100 µM (Pseudomonas aeruginosa [14]) of 90%.

In the case of O=C(CCNC(=O)c1cccc([N+](=O)[O-])c1)Nc1nc(=O)[nH]cc1F, the inhibition at 10 µM (Pseudomonas aeruginosa [1]) is reported as 40 to 60%, the inhibition at 10 µM (Pseudomonas aeruginosa [2]) is reported as 40 to 60% and the inhibition [5] is reported as 20 to 90%. The inhibition [10] was “inactive”, the inhibition [11] was “Active” and the IC50 [4] was 356 µM.

Work on CCCCCCCc1[nH]c2ccc([N+](=O)[O-])cc2c(=O)c1CO yielded an inhibition at 10 µM (Pseudomonas aeruginosa [1]) of 40 to 60%, an inhibition at 10 µM (Pseudomonas aeruginosa [2]) of 40 to 60% and an inhibition [15] of 100%.

For CCCCOc1cc(Cl)cc(OCCCC)c1/N=N/c1c(O)ccc2ccccc12, the inhibition (Pseudomonas aeruginosa [7]) was “inactive”, the inhibition (Pseudomonas aeruginosa [8]) was “inactive” and the inhibition [9] was “inactive”.

With Cc1ccc(N(C)C(=O)c2ccc3c(c2)CC(c2ccc(Cl)cc2)OC3=O)cc1C (stereo not drawn) the inhibition at 10 µM (Pseudomonas aeruginosa [1]) was 40 to 60%, the inhibition at 10 µM (Pseudomonas aeruginosa [2]) was 40 to 60% and the IC50 [4] was 2.92 µM.

O=C(Cc1ccc(Br)cc1)N[C@H]1CCOC1=O gave an inhibition at 50 µM (Pseudomonas aeruginosa [16]) of 10 to 30% and an inhibition at 50 µM (Pseudomonas aeruginosa [17]) of 40%.
